According to ChEMBL document CHEMBL5649170, “Sustained microglial depletion with CSF1R inhibitor impairs parenchymal plaque development in an Alzheimer's disease model” (Nat Commun, 2019):
Activity calls are given as the source filed them. The rule behind the calls is not given here.

Tests used:
[1] = target: Beta-adrenergic receptor kinase 1 (Homo sapiens, UniProt P25098); assay: Inhibition of ADRBK1 (unknown origin)
[2] = target: RAC-alpha serine/threonine-protein kinase (Homo sapiens, UniProt P31749); assay: Inhibition of AKT1 (unknown origin)
Sequence of RAC-alpha serine/threonine-protein kinase (P31749 whole entry): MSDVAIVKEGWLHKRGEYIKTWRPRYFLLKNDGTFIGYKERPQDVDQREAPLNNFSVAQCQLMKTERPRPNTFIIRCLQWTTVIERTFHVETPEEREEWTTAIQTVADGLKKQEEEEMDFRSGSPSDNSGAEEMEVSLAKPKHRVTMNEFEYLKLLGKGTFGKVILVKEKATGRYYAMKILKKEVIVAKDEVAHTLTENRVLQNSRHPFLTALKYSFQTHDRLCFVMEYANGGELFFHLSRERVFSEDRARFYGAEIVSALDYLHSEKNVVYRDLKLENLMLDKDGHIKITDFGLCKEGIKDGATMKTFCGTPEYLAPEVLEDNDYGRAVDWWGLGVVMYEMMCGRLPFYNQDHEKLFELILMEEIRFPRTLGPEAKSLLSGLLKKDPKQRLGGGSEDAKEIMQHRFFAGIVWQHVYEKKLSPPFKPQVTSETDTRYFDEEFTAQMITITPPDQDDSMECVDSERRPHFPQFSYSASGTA

[3] = target: Cyclin-dependent kinase 5/CDK5 activator 1 (Homo sapiens, UniProt Q00535); assay: Inhibition of CDK5_p35 (unknown origin); type: protein-complex assay
Sequence of Cyclin-dependent kinase 5/CDK5 activator 1 (Q00535 whole entry): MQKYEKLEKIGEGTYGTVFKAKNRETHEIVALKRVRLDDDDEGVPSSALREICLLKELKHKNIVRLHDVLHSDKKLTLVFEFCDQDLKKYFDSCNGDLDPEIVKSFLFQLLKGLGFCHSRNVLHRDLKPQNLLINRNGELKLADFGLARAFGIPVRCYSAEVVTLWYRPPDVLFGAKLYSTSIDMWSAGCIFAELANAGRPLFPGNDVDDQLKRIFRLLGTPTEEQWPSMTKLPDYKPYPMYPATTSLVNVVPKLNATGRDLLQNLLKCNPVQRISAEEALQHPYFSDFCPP
Sequence of Cyclin-dependent kinase 5/CDK5 activator 1 (Q15078 whole entry, further chain): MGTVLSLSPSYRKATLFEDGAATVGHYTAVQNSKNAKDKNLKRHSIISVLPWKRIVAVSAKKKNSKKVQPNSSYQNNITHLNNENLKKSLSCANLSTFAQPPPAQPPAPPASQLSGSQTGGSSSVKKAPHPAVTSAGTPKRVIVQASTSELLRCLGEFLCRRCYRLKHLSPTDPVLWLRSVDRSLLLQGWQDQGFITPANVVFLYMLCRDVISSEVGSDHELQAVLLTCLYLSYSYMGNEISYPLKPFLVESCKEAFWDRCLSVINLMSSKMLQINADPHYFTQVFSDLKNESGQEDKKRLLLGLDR

[4] = target: Casein kinase II subunit alpha (Homo sapiens, UniProt P68400); assay: Inhibition of CSNK2A1 (unknown origin)
Sequence of Casein kinase II subunit alpha (P68400 whole entry): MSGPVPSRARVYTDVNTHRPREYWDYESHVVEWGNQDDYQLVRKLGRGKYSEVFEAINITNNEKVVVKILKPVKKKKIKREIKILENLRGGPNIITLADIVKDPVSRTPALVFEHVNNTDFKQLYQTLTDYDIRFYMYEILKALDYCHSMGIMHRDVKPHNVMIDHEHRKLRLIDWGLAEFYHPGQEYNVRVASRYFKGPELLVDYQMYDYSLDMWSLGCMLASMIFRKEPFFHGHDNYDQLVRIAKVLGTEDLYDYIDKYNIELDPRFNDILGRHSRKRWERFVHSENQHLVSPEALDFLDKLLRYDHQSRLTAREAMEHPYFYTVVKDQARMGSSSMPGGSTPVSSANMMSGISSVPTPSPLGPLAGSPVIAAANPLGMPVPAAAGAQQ

[5] = target: Casein kinase II subunit alpha' (Homo sapiens, UniProt P19784); assay: Inhibition of CSNK2A2 (unknown origin)
[6] = target: Serine/threonine-protein kinase mTOR (Homo sapiens, UniProt P42345); assay: Inhibition of FRAP1 (unknown origin)
[7] = target: Glycogen synthase kinase-3 beta (Homo sapiens, UniProt P49841); assay: Inhibition of GSK3B (unknown origin)
Sequence of Glycogen synthase kinase-3 beta (P49841 whole entry): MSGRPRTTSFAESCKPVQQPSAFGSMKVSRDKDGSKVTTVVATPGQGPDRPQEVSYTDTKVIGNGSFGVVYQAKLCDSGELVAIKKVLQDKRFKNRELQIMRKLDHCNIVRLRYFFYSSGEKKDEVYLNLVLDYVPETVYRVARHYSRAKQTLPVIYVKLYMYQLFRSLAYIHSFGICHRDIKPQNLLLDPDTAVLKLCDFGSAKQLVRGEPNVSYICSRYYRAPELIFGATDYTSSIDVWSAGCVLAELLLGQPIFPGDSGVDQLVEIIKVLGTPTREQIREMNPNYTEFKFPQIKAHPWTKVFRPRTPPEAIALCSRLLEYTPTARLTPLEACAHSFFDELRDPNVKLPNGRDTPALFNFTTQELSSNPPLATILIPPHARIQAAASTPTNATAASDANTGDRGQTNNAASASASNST

[8] = target: Homeodomain-interacting protein kinase 1 (Homo sapiens, UniProt Q86Z02); assay: Inhibition of HIPK1 (unknown origin)
Sequence of Homeodomain-interacting protein kinase 1 (Q86Z02 whole entry): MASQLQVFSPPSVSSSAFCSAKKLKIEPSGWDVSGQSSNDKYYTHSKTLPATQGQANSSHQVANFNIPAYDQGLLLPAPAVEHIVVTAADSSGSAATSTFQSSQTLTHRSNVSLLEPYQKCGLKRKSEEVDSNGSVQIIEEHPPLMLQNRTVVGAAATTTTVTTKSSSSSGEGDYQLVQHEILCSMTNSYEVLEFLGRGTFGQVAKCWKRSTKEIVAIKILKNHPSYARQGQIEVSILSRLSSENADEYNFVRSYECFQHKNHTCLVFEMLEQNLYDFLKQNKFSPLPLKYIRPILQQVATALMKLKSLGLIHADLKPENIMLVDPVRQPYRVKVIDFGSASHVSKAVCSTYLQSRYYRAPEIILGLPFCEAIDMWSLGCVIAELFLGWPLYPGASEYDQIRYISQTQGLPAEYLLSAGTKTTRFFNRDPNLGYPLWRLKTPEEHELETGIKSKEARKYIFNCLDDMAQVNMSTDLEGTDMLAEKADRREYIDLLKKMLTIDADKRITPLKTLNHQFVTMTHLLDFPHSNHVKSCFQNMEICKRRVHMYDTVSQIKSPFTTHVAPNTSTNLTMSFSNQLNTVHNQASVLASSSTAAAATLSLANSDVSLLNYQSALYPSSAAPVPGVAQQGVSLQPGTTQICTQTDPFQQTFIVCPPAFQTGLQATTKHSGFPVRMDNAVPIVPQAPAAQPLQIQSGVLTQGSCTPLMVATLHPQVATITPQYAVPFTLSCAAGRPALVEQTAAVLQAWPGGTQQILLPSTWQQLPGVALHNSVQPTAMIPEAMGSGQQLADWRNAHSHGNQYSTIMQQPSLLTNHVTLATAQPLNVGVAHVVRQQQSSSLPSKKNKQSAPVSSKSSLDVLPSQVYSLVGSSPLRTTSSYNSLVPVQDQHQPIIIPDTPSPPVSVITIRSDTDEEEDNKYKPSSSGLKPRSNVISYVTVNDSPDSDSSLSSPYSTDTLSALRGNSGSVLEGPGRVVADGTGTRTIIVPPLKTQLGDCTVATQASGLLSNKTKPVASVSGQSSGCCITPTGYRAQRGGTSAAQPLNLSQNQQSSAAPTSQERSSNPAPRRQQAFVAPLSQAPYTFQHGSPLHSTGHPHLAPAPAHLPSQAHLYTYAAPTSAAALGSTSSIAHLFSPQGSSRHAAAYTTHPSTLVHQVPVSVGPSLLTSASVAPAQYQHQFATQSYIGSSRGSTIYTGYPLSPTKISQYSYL

[9] = target: Tyrosine-protein kinase JAK3 (Homo sapiens, UniProt P52333); assay: Inhibition of JAK3 (unknown origin)
Sequence of Tyrosine-protein kinase JAK3 (P52333 whole entry): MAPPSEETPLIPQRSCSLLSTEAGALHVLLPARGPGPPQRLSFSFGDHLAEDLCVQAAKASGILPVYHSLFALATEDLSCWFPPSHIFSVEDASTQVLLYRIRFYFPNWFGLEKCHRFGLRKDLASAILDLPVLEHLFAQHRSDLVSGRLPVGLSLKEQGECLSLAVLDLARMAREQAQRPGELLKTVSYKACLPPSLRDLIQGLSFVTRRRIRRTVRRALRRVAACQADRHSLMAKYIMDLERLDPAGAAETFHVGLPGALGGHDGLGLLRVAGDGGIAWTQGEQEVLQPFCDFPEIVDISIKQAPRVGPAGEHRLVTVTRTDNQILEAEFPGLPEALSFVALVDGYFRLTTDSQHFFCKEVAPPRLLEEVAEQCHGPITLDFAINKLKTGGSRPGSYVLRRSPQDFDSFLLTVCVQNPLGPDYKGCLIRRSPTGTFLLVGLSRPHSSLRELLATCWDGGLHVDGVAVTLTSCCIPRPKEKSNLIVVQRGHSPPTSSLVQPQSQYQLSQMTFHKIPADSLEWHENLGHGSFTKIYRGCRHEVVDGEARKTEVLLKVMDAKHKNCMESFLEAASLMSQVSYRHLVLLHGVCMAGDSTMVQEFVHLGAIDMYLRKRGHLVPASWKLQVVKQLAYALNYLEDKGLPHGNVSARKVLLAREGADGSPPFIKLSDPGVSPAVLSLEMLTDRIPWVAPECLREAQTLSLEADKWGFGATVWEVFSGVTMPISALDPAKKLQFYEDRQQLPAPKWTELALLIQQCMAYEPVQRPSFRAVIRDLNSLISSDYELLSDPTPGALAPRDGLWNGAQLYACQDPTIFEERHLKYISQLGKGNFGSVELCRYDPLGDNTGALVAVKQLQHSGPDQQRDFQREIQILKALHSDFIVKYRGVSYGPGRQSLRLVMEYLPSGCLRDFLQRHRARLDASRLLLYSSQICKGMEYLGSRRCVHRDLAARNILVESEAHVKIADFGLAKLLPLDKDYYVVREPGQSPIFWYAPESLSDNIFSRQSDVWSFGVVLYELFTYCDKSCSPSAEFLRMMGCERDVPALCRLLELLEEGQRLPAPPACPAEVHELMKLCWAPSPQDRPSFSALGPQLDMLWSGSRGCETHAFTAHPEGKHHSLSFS

[10] = Volume of distribution at steady state in female rat at 1.13 mg/kg, iv administered as single dose; type: ADME, organism-based; conditions: in vivo, read-out: Vdss
[11] = Cmax in mouse at 45 mg/kg, po administered as single dose via gavage; type: ADME, organism-based; conditions: in vivo
[12] = Drug concentration in 5XFAD mouse plasma at 1200 ppm administered as rodent chow for 10 to 24 weeks; type: ADME, cell-free; conditions: po, time 10-24 weeks
How it was run: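 WT or 5xFAD mice were started at 1.5 months of age on PLX5622 formulated at 1200 ppm in AIN-76A chow, with control chow as comparison. Feeding ran for 10 or 24 weeks. Terminal plasma and brain drug levels were then measured. Groups were sex-balanced and compared by two-tailed independent t-test.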

Mus musculus [13] = assay: Antialzheimer activity in 5XFAD mouse assessed as number of Iba positive cells per FOV in somatosensory cortex at 1200 ppm administered as rodent chow starting from 1.5 months and measured after 4 months (reference value: 192 to 604); type: functional; conditions: route po, time 2.5 months, 1825 h
[14] = Toxicity in wildtype mouse assessed as time spent in open arm at 1200 ppm administered as rodent chow for 10 to 24 weeks by Elevated plus maze test (reference value: 8.7 to 179.9 sec); conditions: in vivo, po, time 10-24 weeks
Mus musculus [15] = assay: Antialzheimer activity in 5XFAD mouse assessed as time spent in perimeter zone at 1200 ppm administered as rodent chow for 10 to 24 weeks by Open field test (reference value: 169.1 to 285.1 sec); type: functional; conditions: route po, time 10-24 weeks
[16] = target: T1, Macrophage colony-stimulating factor 1 receptor (Mus musculus) (UniProt P09581); assay: In vivo inhibition of CSF1R in wildtype mouse assessed as microglial elimination in thalamus at 1200 ppm administered as rodent chow for 10 weeks by […] based confocal microscopic analysis; type: functional; conditions: route po
T1 sequence (whole entry): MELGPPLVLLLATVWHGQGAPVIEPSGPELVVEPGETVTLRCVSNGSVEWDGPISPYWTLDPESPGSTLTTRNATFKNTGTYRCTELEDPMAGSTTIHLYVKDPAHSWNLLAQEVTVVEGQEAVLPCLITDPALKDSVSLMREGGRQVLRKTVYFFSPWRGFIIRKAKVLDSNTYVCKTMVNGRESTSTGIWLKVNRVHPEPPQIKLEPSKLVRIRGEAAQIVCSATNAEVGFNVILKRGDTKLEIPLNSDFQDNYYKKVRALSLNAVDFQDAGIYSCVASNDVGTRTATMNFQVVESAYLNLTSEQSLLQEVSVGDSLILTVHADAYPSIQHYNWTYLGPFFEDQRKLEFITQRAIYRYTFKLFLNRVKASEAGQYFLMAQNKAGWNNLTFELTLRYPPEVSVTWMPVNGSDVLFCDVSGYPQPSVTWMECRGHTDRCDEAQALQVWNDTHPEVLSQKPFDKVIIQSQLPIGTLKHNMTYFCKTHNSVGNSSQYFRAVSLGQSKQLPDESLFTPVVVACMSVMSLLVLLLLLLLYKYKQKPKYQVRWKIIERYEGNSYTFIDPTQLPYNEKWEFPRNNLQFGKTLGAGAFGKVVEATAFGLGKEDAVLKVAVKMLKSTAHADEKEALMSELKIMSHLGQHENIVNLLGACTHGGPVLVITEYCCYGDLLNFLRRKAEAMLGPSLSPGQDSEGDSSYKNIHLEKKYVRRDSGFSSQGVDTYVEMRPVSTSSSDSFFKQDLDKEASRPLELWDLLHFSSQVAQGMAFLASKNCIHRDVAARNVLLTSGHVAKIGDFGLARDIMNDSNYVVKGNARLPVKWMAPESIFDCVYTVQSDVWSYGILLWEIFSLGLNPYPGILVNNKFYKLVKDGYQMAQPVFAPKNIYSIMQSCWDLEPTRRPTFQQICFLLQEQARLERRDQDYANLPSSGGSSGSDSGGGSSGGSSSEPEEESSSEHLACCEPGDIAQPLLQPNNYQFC

[17] = Effect on Siglech gene expression in 5XFAD mouse thalamus at 1200 ppm administered as rodent chow starting from 1.5 months and measured after 7 months by RNA-Seq analysis (reference value: 4.466 to 6.336 RPKM); type: functional; conditions: route po, time 5.5 months, 4015 h
[18] = Effect on Spi1 gene expression in 5XFAD mouse thalamus at 1200 ppm administered as rodent chow starting from 1.5 months and measured after 7 months by RNA-Seq analysis (reference value: 2.107 to 3.285 RPKM); type: functional; conditions: route po, time 5.5 months, 4015 h
[19] = Effect on Clec7a gene expression in wild type mouse hippocampus at 1200 ppm administered as rodent chow starting from 1.5 months and measured after 7 months by RNA-Seq analysis (reference value: 0.034 to 0.503 RPKM); type: functional; conditions: route po, time 5.5 months, 4015 h
How it was run: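 WT and 5xFAD mice were treated with 1200 ppm PLX5622 chow or control chow from 1.5 to 7 months of age. Brains were microdissected into cortex, hippocampus and thalamus, and RNA was extracted from tissue powder. Whole-transcriptome RNA-Seq libraries were sequenced, with n = 4 per group per region (48 samples).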

[20] = Prevention of Pcdhac1 gene downregulation in 5XFAD mouse hippocampus assessed as percent change in Reads Per kilo base per Million mapped reads at 1200 ppm administered as rodent chow starting from 1.5 months and measured after 7 months by RNA-Seq analysis (reference value: 43.082 to 72.354 %); type: functional; conditions: route po, time 5.5 months, 4015 h
Mus musculus [21] = assay: Prevention of C1qc gene upregulation in 5XFAD mouse hippocampus at 1200 ppm administered as rodent chow starting from 1.5 months and measured after 7 months by Nanostring analysis; type: functional, tissue-based; conditions: route po, time 5.5 months
[22] = target: T1, Macrophage colony-stimulating factor 1 receptor (Mus musculus); assay: In vivo inhibition of CSF1R in wildtype mouse assessed as number of GFAP positive cells per FOV at 1200 ppm administered as rodent chow starting from 1.5 months and measured after 4 months by immunolabeling based confocal microscopic analysis (reference value: 1 to 7); type: functional; conditions: route po, time 2.5 months

Sequence of Beta-adrenergic receptor kinase 1 (P25098 whole entry): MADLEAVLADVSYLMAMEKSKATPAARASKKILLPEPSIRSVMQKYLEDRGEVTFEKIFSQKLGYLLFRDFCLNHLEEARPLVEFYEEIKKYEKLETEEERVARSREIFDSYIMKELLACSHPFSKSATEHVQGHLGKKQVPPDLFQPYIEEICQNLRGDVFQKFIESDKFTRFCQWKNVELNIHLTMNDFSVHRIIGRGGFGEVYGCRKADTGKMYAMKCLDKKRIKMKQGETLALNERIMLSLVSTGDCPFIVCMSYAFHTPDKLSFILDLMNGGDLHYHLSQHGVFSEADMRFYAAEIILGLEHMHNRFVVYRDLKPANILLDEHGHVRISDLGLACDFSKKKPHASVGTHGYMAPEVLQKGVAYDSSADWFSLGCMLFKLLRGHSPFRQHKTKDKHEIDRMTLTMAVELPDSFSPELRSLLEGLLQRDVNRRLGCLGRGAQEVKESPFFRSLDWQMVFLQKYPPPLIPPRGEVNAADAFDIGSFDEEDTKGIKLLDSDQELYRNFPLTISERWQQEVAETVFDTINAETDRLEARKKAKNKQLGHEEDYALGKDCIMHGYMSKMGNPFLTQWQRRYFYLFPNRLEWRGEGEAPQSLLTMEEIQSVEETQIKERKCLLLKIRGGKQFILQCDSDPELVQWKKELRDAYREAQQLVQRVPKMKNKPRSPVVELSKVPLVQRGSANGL

COc1ncc(F)cc1CNc1ccc(Cc2c[nH]c3ncc(C)cc23)c(F)n1 [PLX-5622]
IC50 [1]: > 1000 nM | IC50 [2]: > 1000 nM | IC50 [3]: > 1000 nM | IC50 [4]: > 1000 nM | IC50 [5]: > 1000 nM | IC50 [6]: > 1000 nM | IC50 [7]: > 1000 nM | IC50 [8]: > 1000 nM | IC50 [9]: > 1000 nM | Vd [10]: 1 L/kg | Cmax [11]: 26300 ng/mL | concentration [12]: 13.5 µM | Activity (Mus musculus [13]): 0 | Time [14]: 11.9 s | Time (Mus musculus [15]): 201.4 s | inhibition [16]: inactive | Activity [17]: 0 RPKM | Activity [18]: 0 RPKM | Activity [19]: 0.04 RPKM | Activity [20]: 76.485% | Activity (Mus musculus [21]): Active | Activity [22]: 4
